# Columns and labels:
# Assay type in all cases: functional, cell-based
# MCF7 = test: Cytotoxicity against human MCF7 cells by MTT colorimetric method
# How it was run: (§1)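 Human cancer cell lines were obtained from ATCC. Cytotoxicity was measured by the MTT [3-(4,5-dimethylthiazol-2-yl)-2,5-diphenyltetrazolium bromide] colorimetric method.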
# [1] = Cytotoxicity against human Hep G2 cells by MTT colorimetric method; settings: HepG2; how it was run: as §1
# A549 = test: Cytotoxicity against human A549 cells by MTT colorimetric method; how it was run: as §1
# MDA-MB-231 = test: Cytotoxicity against human MDA-MB-231 cells by MTT colorimetric method; how it was run: as §1
SMILES,IC50 (MCF7) [µg/mL],IC50 [1] [µg/mL],IC50 (A549) [µg/mL],IC50 (MDA-MB-231) [µg/mL]
C=C1C(=O)O[C@H]2C[C@@]3(C)O[C@@H]3CC/C(C)=C/C[C@@H](OC(C)=O)/C(C)=C/C[C@H]12 [CRASSOCOLIDE F],7.4,2.1,3.2,8.8
COc1cccc2c1C(=O)c1c(O)c3c(c(O)c1C2=O)C[C@@](O)(C(=O)CO)C[C@@H]3O[C@H]1C[C@H](N)[C@H](O)[C@H](C)O1 [DOXORUBICIN],0.3,0.2,–,0.1
C=C1C(=O)O[C@@H]2[C@@H]1C[C@H](O)[C@](C)(O)CC/C=C(\C)CC/C=C(\C)[C@@H]2OC(C)=O [CRASSOLIDE A],8.9,3.1,11.9,8.6
C=C1C(=O)O[C@H]2C/C(C)=C/CC/C(C)=C/CC[C@@](C)(O)[C@@H](O)C[C@H]12 [CRASSOCOLIDE D],15.3,> 30,12.5,> 30
C=C1C(=O)O[C@H]2C[C@]3(C)O[C@H]3CC/C(C)=C/CC/C(C)=C/C[C@H]12 [LOBOPHYTOLIDE],2.3,6.3,2.1,2
C=C1C(=O)O[C@H]2C/C(C)=C/CC/C(C)=C/CC[C@@](C)(O)[C@@H](OC(C)=O)C[C@H]12 [CRASSOCOLIDE C],> 30,> 30,> 30,> 30
C=C1C(=O)O[C@@H]2[C@@H]1C[C@H](OC(C)=O)[C@](C)(O)CC/C=C(\C)CC/C=C(\C)[C@@H]2OC(C)=O [CRASSOCOLIDE B],10.3,13.1,12.1,> 30

# — ChEMBL document CHEMBL1158098, “Crassolides A-F, cembranoids with a trans-fused lactone from the soft coral Sarcophyton crassocaule” (J Nat Prod, 2006)
